From ChEMBL document CHEMBL3352730, “Synthesis and effects on cell viability of flavonols and 3-methyl ether derivatives on human leukemia cells” (Eur J Med Chem, 2014)
The source made the active and inactive calls. No cut-off for these calls is given here.

Key:
HL-60 [1] = experiment: Increase in DR4 expression in human HL60 cells at 10 30 uM after 24 hrs by immunoblotting method; assay type: functional, cell-based
In short: (§1)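 HL-60 and U937 cells were treated with increasing concentrations for 24 h. Lysates were immunoblotted for TRAIL, DR4 and DR5.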

HL-60 [2] = experiment: Induction of cell cycle arrest in human HL60 cells assessed as accumulation at G1 phase at 1 uM after 24 hrs by propidium iodide staining based flow cytometry (reference value: 53 +/- 1.1%); assay type: functional
MOLT-3 [3] = experiment: Induction of apoptosis in human MOLT3 cells assessed as reduction in pro-caspase-4 level by Western blotting method; assay type: functional, cell-based
In short: (§2)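 Cells were exposed to a range of compound concentrations and harvested at 24 h. Lysates were immunoblotted for caspase proforms and cleaved forms, and for Bcl-2 family proteins.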

Raji = experiment: Cytotoxicity against human Raji cells after 72 hrs by MTT assay; assay type: functional, cell-based
In short: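 MTT colorimetric assay with 72 h continuous exposure. IC50 was fitted per experiment by non-linear regression. Values are means with SE from at least three independent experiments, each run in triplicate.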

HL-60 [4] = experiment: Reduction in Bid expression in human HL60 cells by Western blotting method; assay type: functional, cell-based
In short: (§3)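 Cells (HL-60, Molt-3 or U937) were incubated with increasing concentrations of compound and harvested at 24 h. Cell lysates were then immunoblotted for Bid and other Bcl-2 family members.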

HL-60 [5] = experiment: Induction of apoptosis in human HL60 cells in presence of p38MAPK inhibitor SB203580 after 24 hrs by propidium iodide staining based flow cytometry; assay type: functional, cell-based
MOLT-3 [6] = experiment: Effect on Bcl-2 expression in human MOLT3 cells by Western blotting method; assay type: functional, cell-based; in short: as §2
U-937 [7] = experiment: Induction of cell cycle arrest in human U937 cells assessed as accumulation at G1 phase at 10 uM after 48 hrs by propidium iodide staining based flow cytometry (reference value: 51.9 +/- 0.9%); assay type: functional
MOLT-3 [8] = experiment: Induction of apoptosis in human MOLT3 cells assessed as increase in caspase 9 activity using LEHD-pNA substrate at 10 uM after 24 hrs; assay type: functional, cell-based
In short: (§4)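 Cells were given 10 µM for 24 h. Lysates were assayed for cleavage of DEVD-pNA (caspase-3/7), IETD-pNA (caspase-8) and LEHD-pNA (caspase-9). Results are expressed as fold over control, from three independent experiments in triplicate.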

U-937 [9] = experiment: Induction of cell cycle arrest in human U937 cells assessed as accumulation at subG1 phase at 3 uM after 12 hrs by propidium iodide staining based flow cytometry (reference value: 4.6 +/- 0.9%); assay type: functional
U-937 [10] = experiment: Induction of cell cycle arrest in human U937 cells assessed as accumulation at S phase at 10 uM after 12 hrs by propidium iodide staining based flow cytometry (reference value: 20.5 +/- 0.8%); assay type: functional
HL-60 [11] = experiment: Induction of apoptosis in human HL60 cells assessed as pro-caspase-4 processing by Western blotting method; assay type: functional, cell-based
MOLT-3 [12] = experiment: Reduction in Bid expression in human MOLT3 cells by Western blotting method; assay type: functional, cell-based; in short: as §3
MOLT-3 [13] = experiment: Induction of apoptosis in human MOLT3 cells assessed as increase in caspase 3/7 activity using DEVD-pNA substrate at 10 uM after 24 hrs; assay type: functional, cell-based; in short: as §4
HL-60 [14] = experiment: Induction of cell cycle arrest in human HL60 cells assessed as accumulation at S phase at 3 uM after 48 hrs by propidium iodide staining based flow cytometry (reference value: 15.3 +/- 0.1%); assay type: functional
HL-60 [15] = experiment: Induction of cell cycle arrest in human HL60 cells assessed as accumulation at G1 phase at 10 uM after 48 hrs by propidium iodide staining based flow cytometry (reference value: 60.4 +/- 0.4%); assay type: functional
U-937 [16] = experiment: Induction of apoptosis in human U937 cells assessed as increase in caspase 8 activity using IETD-pNA substrate at 10 uM after 24 hrs; assay type: functional, cell-based; in short: as §4
U-937 [17] = experiment: Induction of cell cycle arrest in human U937 cells assessed as accumulation at subG1 phase at 3 uM after 24 hrs by propidium iodide staining based flow cytometry (reference value: 3.9 +/- 0.8%); assay type: functional
U-937 [18] = experiment: Induction of cell cycle arrest in human U937 cells assessed as accumulation at G2/M phase at 1 uM after 24 hrs by propidium iodide staining based flow cytometry (reference value: 22.8 +/- 1.6%); assay type: functional
U-937 [19] = experiment: Induction of cell cycle arrest in human U937 cells assessed as accumulation at S phase at 1 uM after 24 hrs by propidium iodide staining based flow cytometry (reference value: 18.6 +/- 0.3%); assay type: functional
HL-60 [20] = experiment: Induction of apoptosis in human HL60 cells in presence of JNK/SAPK inhibitor SP600125 after 24 hrs by propidium iodide staining based flow cytometry; assay type: functional, cell-based
HL-60 [21] = experiment: Induction of cell cycle arrest in human HL60 cells assessed as accumulation at G2/M phase at 1 uM after 48 hrs by propidium iodide staining based flow cytometry (reference value: 17.9 +/- 0.7%); assay type: functional
U-937 [22] = experiment: Induction of cell cycle arrest in human U937 cells assessed as accumulation at G2/M phase at 3 uM after 24 hrs by propidium iodide staining based flow cytometry (reference value: 22.8 +/- 1.6%); assay type: functional
HL-60 [23] = experiment: Increase in DR5 expression in human HL60 cells at 10 30 uM after 24 hrs by immunoblotting method; assay type: functional, cell-based; in short: as §1
U-937 [24] = experiment: Induction of cell cycle arrest in human U937 cells assessed as accumulation at subG1 phase at 10 uM after 12 hrs by propidium iodide staining based flow cytometry (reference value: 4.6 +/- 0.9%); assay type: functional
U-937 [25] = experiment: Induction of cell cycle arrest in human U937 cells assessed as accumulation at subG1 phase at 3 uM after 48 hrs by propidium iodide staining based flow cytometry (reference value: 6.7 +/- 0.3%); assay type: functional
U-937 [26] = experiment: Induction of cell cycle arrest in human U937 cells assessed as accumulation at G2/M phase at 10 uM after 48 hrs by propidium iodide staining based flow cytometry (reference value: 19.1 +/- 1.1%); assay type: functional
U-937 [27] = experiment: Increase in DR5 expression in human U937 cells at 10 30 uM after 24 hrs by immunoblotting method; assay type: functional, cell-based; in short: as §1
HL-60 [28] = experiment: Induction of cell cycle arrest in human HL60 cells assessed as accumulation at subG1 phase at 3 uM after 12 hrs by propidium iodide staining based flow cytometry (reference value: 6.1 +/- 0.5%); assay type: functional
U-937 [29] = experiment: Induction of cell cycle arrest in human U937 cells assessed as accumulation at G1 phase at 1 uM after 12 hrs by propidium iodide staining based flow cytometry (reference value: 45.8 +/- 0.8%); assay type: functional
HL-60 [30] = experiment: Induction of cell cycle arrest in human HL60 cells assessed as accumulation at G2/M phase at 10 uM after 24 hrs by propidium iodide staining based flow cytometry (reference value: 22.5 +/- 0.9%); assay type: functional
HL-60 [31] = experiment: Induction of apoptosis in human HL60 cells assessed as increase in caspase 9 activity using LEHD-pNA substrate at 10 uM after 24 hrs; assay type: functional; in short: as §4
HL-60 [32] = experiment: Induction of cell cycle arrest in human HL60 cells assessed as accumulation at subG1 phase at 1 uM after 24 hrs by propidium iodide staining based flow cytometry (reference value: 3.4 +/- 0.3%); assay type: functional

Question: For `O=c1c(O)c(-c2ccc(Br)cc2)oc2ccccc12`, which Activity (HL-60 [1]) is on record?
Answer: The Activity was “Active”.

Question: And the Activity (HL-60 [2])?
Answer: Its Activity is 49.5%.

Question: What about the Activity (MOLT-3 [3]) of the same compound?
Answer: Its Activity is “Active”.

Question: And the IC50 (Raji)?
Answer: The IC50 was 5.8 µM.

Question: What about the Activity (HL-60 [4]) of the same compound?
Answer: The Activity was “Active”.

Question: And the Activity (HL-60 [5])?
Answer: The Activity was “Active”.

Question: What about the Activity (MOLT-3 [6]) of the same compound?
Answer: Its Activity is “inactive”.

Question: And the Activity (U-937 [7])?
Answer: The Activity was 41.4%.

Question: What about the Activity (MOLT-3 [8]) of the same compound?
Answer: The Activity was “Active”.

Question: What about the Activity (U-937 [9]) of the same compound?
Answer: The Activity was 3.1%.

Question: And the Activity (U-937 [10])?
Answer: Its Activity is 24.9%.

Question: What about the Activity (HL-60 [11]) of the same compound?
Answer: The Activity was “Active”.

Question: What about the Activity (MOLT-3 [12]) of the same compound?
Answer: The Activity was “Active”.

Question: What about the Activity (MOLT-3 [13]) of the same compound?
Answer: Its Activity is “Active”.

Question: And the Activity (HL-60 [14])?
Answer: The Activity was 22.1%.

Question: And the Activity (HL-60 [15])?
Answer: Its Activity is 18.4%.

Question: What about the Activity (U-937 [16]) of the same compound?
Answer: The Activity was “Active”.

Question: What about the Activity (U-937 [17]) of the same compound?
Answer: The Activity was 5.5%.

Question: What about the Activity (U-937 [18]) of the same compound?
Answer: The Activity was 25.2%.

Question: What about the Activity (U-937 [19]) of the same compound?
Answer: Its Activity is 18.9%.

Question: And the Activity (HL-60 [20])?
Answer: Its Activity is “Active”.

Question: What about the Activity (HL-60 [21]) of the same compound?
Answer: The Activity was 20.8%.

Question: What about the Activity (U-937 [22]) of the same compound?
Answer: The Activity was 21.7%.

Question: And the Activity (HL-60 [23])?
Answer: Its Activity is “Active”.

Question: And the Activity (U-937 [24])?
Answer: The Activity was 4.3%.

Question: What about the Activity (U-937 [25]) of the same compound?
Answer: The Activity was 16.3%.

Question: And the Activity (U-937 [26])?
Answer: Its Activity is 7%.

Question: And the Activity (U-937 [27])?
Answer: Its Activity is “Active”.

Question: What about the Activity (HL-60 [28]) of the same compound?
Answer: The Activity was 6.3%.

Question: What about the Activity (U-937 [29]) of the same compound?
Answer: Its Activity is 45.8%.

Question: What about the Activity (HL-60 [30]) of the same compound?
Answer: The Activity was 12.6%.

Question: What about the “fold change (FC)” value (HL-60 [31]) of the same compound?
Answer: The value was 1.8.

Question: And the Activity (HL-60 [32])?
Answer: Its Activity is 4.1%.
